Source: ChEMBL document CHEMBL1135716, “A three-dimensional quantitative structure-activity relationship study of heparin-binding epidermal growth factor shedding inhibitors using comparative molecular field analysis” (J Med Chem, 2002)

Experiment: Heparin-binding epidermal growth factor (HB-EGF) shedding inhibition
In short: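 Cell-based shedding assay using HT-1080 fibrosarcoma transfectants that express human placental alkaline phosphatase-tagged HB-EGF. Cells were grown 24 h at 2×10^5/well in MEM with 10% FCS, washed, and preincubated 30 min with compound in MEM containing 1% DMSO. They were then stimulated with 60 nM TPA for 60 min. Supernatant was heated 10 min at 65 °C, then given p-nitrophenyl phosphate substrate (pH 9.8) for 2 h, and A405 was read. IC50 was taken from a concentration series.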

| IC50 [nM] | Compound |
| --- | --- |
| 1500 | O=C(NO)[C@H]1Cc2nccnc2CN1S(=O)(=O)c1ccc(-c2ccccc2)cc1 |
| 70000 | O=C(O)c1ccc(S(=O)(=O)N2Cc3nccnc3C[C@@H]2C(=O)NO)cc1 |
| 1000 | Nc1ccc(Oc2ccc(S(=O)(=O)N3Cc4nccnc4C[C@@H]3C(=O)NO)cc2)cc1 |
| 2700 | Cc1ccc(S(=O)(=O)N2Cc3nccnc3C[C@@H]2C(=O)NO)cc1 |
| 6900 | O=C(NO)[C@H]1Cc2nccnc2CN1S(=O)(=O)c1cccnc1 |
| 4400 | CCCCCCS(=O)(=O)N1Cc2nccnc2C[C@@H]1C(=O)NO |
| 18000 | CN(C)CCCOc1ccc(S(=O)(=O)N2Cc3nccnc3C[C@@H]2C(=O)NO)cc1 |
| 1100 | C=Cc1ccc(S(=O)(=O)N2Cc3nccnc3C[C@@H]2C(=O)NO)cc1 |
| 100 | CSCCCOc1ccc(S(=O)(=O)N2Cc3nccnc3C[C@@H]2C(=O)NO)cc1 |
| 360 | COc1ccc(S(=O)(=O)N2Cc3cc(N(CC(=O)O)CC(=O)O)ccc3C[C@@H]2C(=O)NO)cc1 |
| 70000 | O=C(NO)[C@H]1Cc2nccnc2CN1S(=O)(=O)c1ccc([N+](=O)[O-])cc1 |
| 5400 | Cc1ccc(S(=O)(=O)N2Cc3cc(O)c(O)cc3C[C@@H]2C(=O)NO)s1 |
| 830 | Cc1ccc(S(=O)(=O)N2Cc3ccccc3C[C@@H]2C(=O)NO)cc1 |
| 110 | O=C(NO)[C@H]1Cc2nccnc2CN1S(=O)(=O)c1ccc(Oc2cnccn2)cc1 |
| 260 | CCCCOCCCOc1ccc(S(=O)(=O)N2Cc3nccnc3C[C@@H]2C(=O)NO)cc1 |
| 1290 | O=C(NO)[C@H]1Cc2cc(O)c(O)cc2CN1S(=O)(=O)c1ccc(-c2ccccc2)cc1 |
| 5500 | CC(C)c1ccc(S(=O)(=O)N2Cc3ccccc3C[C@@H]2C(=O)NO)cc1 |
| 1000 | CCCOc1ccc(S(=O)(=O)N2Cc3nccnc3C[C@@H]2C(=O)NO)cc1 |
| 190 | COc1ccc(S(=O)(=O)N2Cc3cc(N)ccc3C[C@@H]2C(=O)NO)cc1 |
| 3000 | COCCc1ccc(S(=O)(=O)N2Cc3nccnc3C[C@@H]2C(=O)NO)s1 |
| 1100 | CCOC(=O)CCCOc1ccc(S(=O)(=O)N2Cc3nccnc3C[C@@H]2C(=O)NO)cc1 |
| 1800 | Nc1ccc(S(=O)(=O)N2Cc3nccnc3C[C@@H]2C(=O)NO)cc1 |
| 6100 | O=C(NO)[C@H]1Cc2nccnc2CN1S(=O)(=O)c1ccc(Oc2ccc(Oc3ccccc3)cc2)cc1 |
| 160 | O=C(NO)[C@H]1Cc2cc(O)c(O)cc2CN1S(=O)(=O)c1cccs1 |
| 210 | CCOCCCOc1ccc(S(=O)(=O)N2Cc3cc(O)c(O)cc3C[C@@H]2C(=O)NO)cc1 |
| 490 | Nc1ccc2c(c1)CN(S(=O)(=O)c1ccc(Oc3ccccc3)cc1)[C@@H](C(=O)NO)C2 |
| 560 | CC(C)COCCCOc1ccc(S(=O)(=O)N2Cc3nccnc3C[C@@H]2C(=O)NO)cc1 |

| IC50 [nM] | Compound |
| --- | --- |
| 7700 | CCCCCC(=O)Nc1ccc(S(=O)(=O)N2Cc3nccnc3C[C@@H]2C(=O)NO)cc1 |
| 20000 | NS(=O)(=O)c1ccc(-c2ccc(S(=O)(=O)N3Cc4ccccc4C[C@@H]3C(=O)NO)cc2)cc1 |
| 4500 | Nc1ccc2c(c1)CN(S(=O)(=O)c1ccc(Oc3ncccn3)cc1)[C@@H](C(=O)NO)C2 |
| 570 | COc1ccc(S(=O)(=O)N2Cc3cc(NC(=O)[C@H](N)Cc4ccccc4)ccc3C[C@@H]2C(=O)NO)cc1 |
| 960 | O=C(NO)[C@H]1Cc2nccnc2CN1S(=O)(=O)c1cccs1 |
| 1100 | Nc1cccc(S(=O)(=O)N2Cc3ccccc3C[C@@H]2C(=O)NO)c1 |
| 820 | O=C(NO)[C@H]1Cc2cc(O)c(O)cc2CN1S(=O)(=O)c1ccc(Oc2cnccn2)cc1 |
| 12000 | Cc1ccccc1S(=O)(=O)N1Cc2nccnc2C[C@@H]1C(=O)NO |
| 1000 | CCOC(=O)COc1ccc(S(=O)(=O)N2Cc3nccnc3C[C@@H]2C(=O)NO)cc1 |
| 340 | O=C(NO)[C@H]1Cc2ccccc2CN1S(=O)(=O)c1cccs1 |
| 420 | CCCCOc1ccc(S(=O)(=O)N2Cc3ccccc3C[C@@H]2C(=O)NO)cc1 |
| 130 | C#Cc1ccc(S(=O)(=O)N2Cc3nccnc3C[C@@H]2C(=O)NO)cc1 |
| 990 | O=C(NO)[C@H]1Cc2cc(O)c(O)cc2CN1S(=O)(=O)c1ccc(OCCCc2ccccc2)cc1 |
| 340 | O=C(NO)[C@H]1Cc2nccnc2CN1S(=O)(=O)c1ccc(Oc2ccncc2)cc1 |
| 730 | COc1ccc(S(=O)(=O)N2Cc3cc(O)c(O)cc3C[C@@H]2C(=O)NO)cc1 |
| 40000 | O=C(NO)[C@H]1Cc2nccnc2CN1S(=O)(=O)c1ccc(C(F)(F)F)cc1 |
| 1800 | CS(=O)(=O)CCCOc1ccc(S(=O)(=O)N2Cc3nccnc3C[C@@H]2C(=O)NO)cc1 |
| 630 | CCCOc1ccc(S(=O)(=O)N2Cc3cc(O)c(O)cc3C[C@@H]2C(=O)NO)cc1 |
| 280 | COc1ccc(S(=O)(=O)N2Cc3cc(NC(=O)CN)ccc3C[C@@H]2C(=O)NO)cc1 |
| 39 | COCCCOc1ccc(S(=O)(=O)N2Cc3cc(N)ccc3C[C@@H]2C(=O)NO)cc1 |
| 630 | O=C(NO)[C@H]1Cc2nccnc2CN1S(=O)(=O)c1ccc(OCCCc2ccccc2)cc1 |
| 350 | COc1ccc(S(=O)(=O)N2Cc3nccnc3C[C@@H]2C(=O)NO)cc1 |
| 6700 | COc1ccc(CCS(=O)(=O)N2Cc3nccnc3C[C@@H]2C(=O)NO)cc1 |
| 600 | O=C(NO)[C@H]1Cc2nccnc2CN1S(=O)(=O)c1ccc(OCCCBr)cc1 |
| 280 | COc1ccc(S(=O)(=O)N2Cc3ccccc3C[C@@H]2C(=O)NO)cc1 |
| 1500 | O=C(NO)[C@H]1Cc2nccnc2CN1S(=O)(=O)c1ccc(OCCO)cc1 |
| 42 | O=C(NO)[C@H]1Cc2ccccc2CN1S(=O)(=O)c1ccccc1 |
